Measured values reported in ChEMBL document CHEMBL4043302, “Lead Diversification at the Nanomole Scale Using Liver Microsomes and Quantitative Nuclear Magnetic Resonance Spectroscopy: Application to Phosphodiesterase 2 Inhibitors” (J Med Chem, 2018).

Experiments:
[1] = Drug level in rabbit liver microsomes treated with 7-(1,3-Dimethyl-5-(3-methyl-4-(trifluoromethyl)phenyl)-1H-pyrazol-4-yl)-2,5-dimethylimidazo[5,1-f ][1,2,4]triazin-4(3H)-one at 20 uM after 1 hr by UHPLC-UV-HRMS method; type: ADME, Oryctolagus cuniculus, microsome
[2] = Intrinsic clearance in human hepatocytes assessed per million cells at 1 uM after 0.5 to 4 hrs by HPLC-HRMS method; type: ADME, cell-based, Hepatocyte; conditions: for hepatocyte CLint at 1 µM: human hepatocytes, read-out: CLH; for CLint: hepatocytes, 1 µM
Outline: (§1)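 Compound at 1 µM was dried from d6-DMSO and redissolved in Williams E medium. Pooled human hepatocytes were added at 680000 cells/mL. Samples were quenched in water/CH3CN (2:1) with 2% formic acid and clozapine as internal standard, then analysed by HPLC-HRMS in positive-ion full scan. k came from the slope of ln peak-area ratio versus time; CLint = k / cell concentration. Non-specific binding was not measured.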

[3] = (§2) Apparent permeability across RRCK cells after 1.5 hrs; type: ADME, cell-based, Canis lupus familiaris, MDCKII-LE; conditions: dog, MDCK
[4] = tested on: Liver; experiment: Drug level in human liver microsomes treated with 2-(3,4-dimethoxybenzyl)-7-((2S,3R)-2-hydroxy-6-phenylhexan-3-yl)-5-methylimidazo[1,5-f][1,2,4]triazin-4(3H)-one at 20 uM after 1 hr by UHPLC-UV-HRMS method; type: ADME, microsome
Outline: (§3)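 Preparative incubation: substrate 20 µM with liver microsomes (2 mg/mL) of the listed species in 0.1 M potassium phosphate, pH 7.5, with MgCl2 3.3 mM and NADPH 1.3 mM. Run at 37°C in a shaking water bath and stopped with an equal volume of CH3CN. Products were fractionated by HPLC and quantified by qNMR in d6-DMSO.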

[5] = Metabolic stability in human hepatocytes at 1 uM after 0.5 to 4 hrs by HPLC-HRMS method; type: ADME, cell-based, Hepatocyte; outline: as §1
[6] = Drug level in cynomolgus monkey liver microsomes treated with 7-(1,3-Dimethyl-5-(5-(trifluoromethyl)pyridine-2-yl)-1H-pyrazol-4-yl)-2,5-dimethylimidazo[5,1-f ][1,2,4]triazin-4(3H)-one at 20 uM after 1.2 hrs by UHPLC-UV-HRMS method; type: ADME, Macaca fascicularis, microsome; outline: as §3
[7] = Drug level in hamster liver microsomes treated with 7-(1,3-Dimethyl-5-(4-(trifluoromethyl)phenyl)-1H-pyrazol-4-yl)-5-(methoxymethyl)-2-methylimidazol[5,1-f ][1,2,4]triazin-4-(3H)-one at 20 uM after 1 hr by UHPLC-UV-HRMS method; type: ADME, microsome; conditions: cricetinae; outline: as §3
[8] = target: cGMP-dependent 3',5'-cyclic phosphodiesterase (Homo sapiens, UniProt O00408); experiment: Inhibition of human PDE2A1 using 3',5'-[3H]cGMP as substrate after 30 mins by scintillation proximity assay
[9] = tested on: MDCKII-LE; experiment: as §2; type: ADME, cell-based, Canis lupus familiaris; conditions: dog, mdckii-le, 1.5 h
[10] = Drug level in hamster liver microsomes treated with 7-(5-(4-Methoxyphenyl)-1,3-dimethyl-1H-pyrazol-4-yl)-2,5-dimethylimidazo[5,1-f ][1,2,4]triazin-4(3H)-one at 20 uM after 1.5 hrs by UHPLC-UV-HRMS method; type: ADME, microsome; conditions: cricetinae; outline: as §3
[11] = tested on: Liver; experiment: Drug level in dog liver microsomes treated with 2-(3,4-dimethoxybenzyl)-7-((2R,3R)-2-hydroxy-6-phenylhexan-3-yl)-5-methylimidazo[1,5-f][1,2,4]triazin-4(3H)-one at 20 uM after 1 hr by UHPLC-UV-HRMS method; type: ADME, Canis lupus familiaris, microsome; outline: as §3

Sequence of cGMP-dependent 3',5'-cyclic phosphodiesterase (O00408 whole entry): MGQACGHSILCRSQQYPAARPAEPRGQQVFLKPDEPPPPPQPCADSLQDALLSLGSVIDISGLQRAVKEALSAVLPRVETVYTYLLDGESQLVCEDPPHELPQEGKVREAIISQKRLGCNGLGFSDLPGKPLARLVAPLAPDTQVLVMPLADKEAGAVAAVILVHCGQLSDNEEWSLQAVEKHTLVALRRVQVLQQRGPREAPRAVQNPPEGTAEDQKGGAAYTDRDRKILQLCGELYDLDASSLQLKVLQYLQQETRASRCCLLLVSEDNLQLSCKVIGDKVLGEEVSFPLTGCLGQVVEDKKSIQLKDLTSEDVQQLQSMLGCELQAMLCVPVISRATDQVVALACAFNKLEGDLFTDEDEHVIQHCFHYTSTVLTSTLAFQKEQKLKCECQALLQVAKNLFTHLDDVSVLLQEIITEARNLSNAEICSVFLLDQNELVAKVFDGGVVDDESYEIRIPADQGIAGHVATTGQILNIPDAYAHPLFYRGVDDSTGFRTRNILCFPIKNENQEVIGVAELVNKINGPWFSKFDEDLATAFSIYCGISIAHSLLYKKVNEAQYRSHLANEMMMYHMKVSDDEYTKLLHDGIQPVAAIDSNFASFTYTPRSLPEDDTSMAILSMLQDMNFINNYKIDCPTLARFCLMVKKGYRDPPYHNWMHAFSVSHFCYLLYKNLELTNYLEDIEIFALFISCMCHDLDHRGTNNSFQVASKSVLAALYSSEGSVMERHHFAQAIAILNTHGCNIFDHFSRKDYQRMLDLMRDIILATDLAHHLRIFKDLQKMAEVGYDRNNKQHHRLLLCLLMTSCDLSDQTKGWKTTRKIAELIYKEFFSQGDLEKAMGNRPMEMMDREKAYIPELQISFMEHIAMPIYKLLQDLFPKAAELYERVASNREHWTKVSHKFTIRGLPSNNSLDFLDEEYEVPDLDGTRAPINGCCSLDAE

| Structure (SMILES) | hepatocyte CLint at 1 µM [2] [µL/min/1e6 cells] | Papp at 1.5 h [3] [×10⁻⁶ cm/s] | Stability [5] | other results |
| --- | --- | --- | --- | --- |
| Cc1nn2c(-c3c(C)nn(C)c3-c3ccc(C(F)(F)F)c(CO)c3)nc(C)c2c(=O)[nH]1 | 3.9 | 3 | – | Drug metabolism [1]: Metabolite_Detected |
| COc1ccc(Cc2nn3c([C@@H](CCC(O)c4ccccc4)[C@H](C)O)nc(C)c3c(=O)[nH]2)cc1O (some centres not stated) | 9.6 | 1.2 | – | Drug metabolism [4]: Metabolite_Detected |
| COc1ccc(Cc2nn3c([C@@H](CCC(=O)c4ccccc4)[C@H](C)O)nc(C)c3c(=O)[nH]2)cc1OC | 32 | – | – | Drug metabolism [4]: Metabolite_Detected |
| Cc1nn2c(-c3c(CO)nn(C)c3-c3ccc(C(F)(F)F)cn3)nc(C)c2c(=O)[nH]1 | – | < 0.5 | Stable | Drug metabolism [6]: Metabolite_Detected |
| Cc1nn2c(-c3c(CO)nn(C)c3-c3ccc(C(F)(F)F)cc3)nc(CO)c2c(=O)[nH]1 | – | 1 | Stable | Drug metabolism [7]: Metabolite_Detected |
| COc1ccc(Cc2nn3c([C@@H](CCC(O)c4ccccc4)[C@H](C)O)nc(C)c3c(=O)[nH]2)cc1OC (stereo in doubt) | 11 | 2.8 | – | Drug metabolism [4]: Metabolite_Detected |
| Cc1nc(-c2cnn3c2CN(CC2CCCC2O)CC3)c2c(=O)[nH]cnn12 (single isomer, unassigned; diastereomer 2) | – | – | – | IC50 [8]: > 2000 nM; CLint [2]: 5.8 µL/min/1e6 cells |
| COc1ccc(Cc2nn3c([C@@H](CCC(O)c4ccccc4)[C@H](C)O)nc(C)c3c(=O)[nH]2)cc1OC (single isomer, unassigned; diastereomer 2) | – | – | – | CLint [2]: 14 µL/min/1e6 cells; Papp [9]: 2.2 ×10⁻⁶ cm/s |
| Cc1nn2c(-c3c(C)n[nH]c3-c3ccc(O)nc3)nc(C)c2c(=O)[nH]1 | – | < 0.5 | Stable | IC50 [8]: > 2000 nM; Drug metabolism [10]: Metabolite_Detected |
| COc1ccc(-c2[nH]nc(C)c2-c2nc(C)c3c(=O)[nH]c(C)nn23)cn1 | 1.9 | 1.1 | – | Drug metabolism [10]: Metabolite_Detected |
| COc1ccc(Cc2nn3c([C@@H](CCC(O)c4ccccc4)[C@@H](C)O)nc(C)c3c(=O)[nH]2)cc1OC (stereo in doubt) | – | – | – | CLint [2]: 17 µL/min/1e6 cells; Papp [9]: 2.2 ×10⁻⁶ cm/s |
| Cc1nn2c(-c3c(C(=O)O)nn(C)c3-c3ccc(C(F)(F)F)c(C)c3)nc(C)c2c(=O)[nH]1 | – | 53 | Stable | Drug metabolism [1]: Metabolite_Detected |
| Cc1nn2c(-c3c(C=O)nn(C)c3-c3ccc(C(F)(F)F)cn3)nc(C)c2c(=O)[nH]1 | 14.7 | 1.2 | – | Drug metabolism [6]: Metabolite_Detected |
| Cc1nn2c(-c3c(C)nn(C)c3-c3ccc(C(F)(F)F)c(CO)c3)nc(CO)c2c(=O)[nH]1 | – | < 0.5 | Stable | Drug metabolism [1]: Metabolite_Detected |
| COCc1nc(-c2c(C)nn(C)c2-c2ccc(C(F)(F)F)cc2)n2c1c(=O)[nH]c(C)[n+]2[O-] | 13 | 7.9 | – | Drug metabolism [7]: Metabolite_Detected |
| Cc1nn2c(-c3c(C)nn(C)c3-c3ccc(C(F)(F)F)c(C)c3)nc(CO)c2c(=O)[nH]1 | – | 13 | Stable | Drug metabolism [1]: Metabolite_Detected |
| COc1ccc(Cc2nn3c([C@@H](CCC(O)c4ccccc4)[C@@H](C)O)nc(C)c3c(=O)[nH]2)cc1O (some centres not stated) | 12 | 1.1 | – | Drug metabolism [11]: Metabolite_Detected |
| Cc1nn2c(-c3c(CO)nn(C)c3-c3ccc(C(F)(F)F)c(C)c3)nc(CO)c2c(=O)[nH]1 | – | 1.7 | Stable | Drug metabolism [1]: Metabolite_Detected |
| Cc1nn2c(-c3c(C)nn(C)c3-c3ccc(C(F)(F)F)cc3)nc(CO)c2c(=O)[nH]1 | – | 8.3 | Stable | IC50 [8]: 0.3 nM; Drug metabolism [7]: Metabolite_Detected |
| COc1ccc(Cc2nn3c([C@@H](CCC(O)c4ccccc4)[C@@H](C)O)nc(C)c3c(=O)[nH]2)cc1OC (single isomer, unassigned; diastereomer 1) | 14 | 2 | – | Drug metabolism [11]: Metabolite_Detected |
| COc1ccc(Cc2nn3c([C@@H](C(O)CC(O)c4ccccc4)[C@H](C)O)nc(C)c3c(=O)[nH]2)cc1OC (some centres not stated) | 4.3 | – | – | Drug metabolism [4]: Metabolite_Detected |
| Cc1nn2c(-c3c(CO)nn(C)c3-c3ccc(C(F)(F)F)c(CO)c3)nc(C)c2c(=O)[nH]1 | – | 0.55 | Stable | Drug metabolism [1]: Metabolite_Detected |
| Cc1nn2c(-c3c(C)n[nH]c3-c3ccc(C(F)(F)F)cc3)nc(CO)c2c(=O)[nH]1 | – | 0.94 | Stable | Drug metabolism [7]: Metabolite_Detected |
| COc1ccc(-c2c(-c3nc(CO)c4c(=O)[nH]c(C)nn34)c(C)nn2C)cn1 | – | 0.76 | Stable | Drug metabolism [10]: Metabolite_Detected |
| COc1ccc(-c2[nH]nc(C)c2-c2nc(CO)c3c(=O)[nH]c(C)nn23)cn1 | – | < 0.5 | Stable | Drug metabolism [10]: Metabolite_Detected |
| COc1ccc(Cc2nn3c([C@@H](CC(O)C(O)c4ccccc4)[C@@H](C)O)nc(C)c3c(=O)[nH]2)cc1OC (some centres not stated) | 2.4 | 0.56 | – | Drug metabolism [11]: Metabolite_Detected |
| COc1cc(Cc2nn3c([C@@H](CCC(O)c4ccccc4)[C@@H](C)O)nc(C)c3c(=O)[nH]2)ccc1O (some centres not stated) | 13 | 1.2 | – | Drug metabolism [11]: Metabolite_Detected |
| Cc1nn2c(-c3c(C)nn(C)c3-c3ccc(C(F)(F)F)cn3)nc(CO)c2c(=O)[nH]1 | – | 1.7 | Stable | Drug metabolism [6]: Metabolite_Detected |
| Cc1nn2c(-c3c(CO)nn(C)c3-c3ccc(C(F)(F)F)cn3)nc(CO)c2c(=O)[nH]1 | – | 0.54 | Stable | Drug metabolism [6]: Metabolite_Detected |
| COc1ccc(Cc2nn3c([C@@H](CCC(=O)c4ccccc4)[C@@H](C)O)nc(C)c3c(=O)[nH]2)cc1OC | 25 | 11 | – | Drug metabolism [11]: Metabolite_Detected |
